Calls of active or inactive are those of the source. The calls are words filed in the database; no cut-off is given here.
Columns and labels:
[1] = Toxicity in po dosed albino Sprague-Dawley rat assessed as behavioral toxicity after 0.25 to 4 hrs; format: organism-based; conditions: in vivo
Method in brief: (§1)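 Male albino Sprague-Dawley rats dosed ip or orally, scored for behavioral toxicity (neurological impairment). TD50 is in mg/kg, taken at the time of peak effect.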

[2] = Toxicity in ip dosed albino Sprague-Dawley rat assessed as behavioral toxicity after 0.25 to 0.5 hrs; format: organism-based; conditions: in vivo; method in brief: as §1
[3] = Toxicity in ip dosed albino CF1 mouse after 0.25 to 4 hrs by rotorod test; format: organism-based; conditions: in vivo
[4] = tested on: Mus musculus; experiment: Anticonvulsant activity against ip dosed albino CF1 mouse after 0.25 to 1 hr by maximal electroshock seizure test; format: functional
[5] = tested on: Mus musculus; experiment: Anticonvulsant activity against ip dosed albino CF1 mouse after 0.5 to 4 hrs by 6 Hz psychomotor seizure test; format: functional
[6] = tested on: Mus musculus; experiment: Anticonvulsant activity against ip dosed albino CF1 mouse after 0.25 to 2 hrs by subcutaneous pentylenetetrazol test; format: functional
[7] = tested on: Rattus norvegicus; experiment: Anticonvulsant activity against po dosed albino Sprague-Dawley rat after 0.25 to 4 hrs by maximal electroshock seizure test; format: functional
Method in brief: (§2)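 Male albino Sprague-Dawley rats dosed ip or orally under the NIH Anticonvulsant Screening Program, tested by maximal electroshock seizure.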

[8] = tested on: Rattus norvegicus; experiment: Anticonvulsant activity against ip dosed albino Sprague-Dawley rat after 0.25 to 0.5 hrs by maximal electroshock seizure test; format: functional; method in brief: as §2
[9] = Inhibition of Na+ channel in mouse CAD cells assessed as slow inactivation by whole cell voltage clamp technique; format: cell-based
Method in brief: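 CAD cells (Ham's F12/EMEM, 8% FBS, 37 °C, 5% CO2) by whole-cell voltage clamp at room temperature. Na+ channel slow inactivation measured at −50 mV; IC50 is the concentration at which half of the channels reach a slow-inactivated state.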

[10] = Toxicity in po dosed albino Sprague-Dawley rat assessed as behavioral toxicity; format: organism-based; conditions: in vivo
Method in brief: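 Neurological impairment was scored as behavioral toxicity in male albino Sprague-Dawley rats dosed orally, NIH Anticonvulsant Screening Program. The median impairing dose (TD50, mg/kg) was taken at the time of peak effect.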

[11] = tested on: Mus musculus; experiment: Anticonvulsant activity against ip dosed albino CF1 mouse after 0.25 to 4 hrs by subcutaneous pentylenetetrazol test; format: functional
[12] = Toxicity in ip dosed albino Sprague-Dawley rat assessed as behavioral toxicity after 0.25 to 4 hrs; format: organism-based; conditions: in vivo; method in brief: as §1
[13] = tested on: Mus musculus; experiment: Anticonvulsant activity against ip dosed albino CF1 mouse after 4 hrs by maximal electroshock seizure test; format: functional
[14] = tested on: Rattus norvegicus; experiment: Anticonvulsant activity against ip dosed albino Sprague-Dawley rat after 0.25 to 4 hrs by maximal electroshock seizure test; format: functional; method in brief: as §2
[15] = tested on: Mus musculus; experiment: Anticonvulsant activity against ip dosed albino CF1 mouse after 1 to 4 hrs by 6 Hz psychomotor seizure test; format: functional
[16] = tested on: Mus musculus; experiment: Anticonvulsant activity against ip dosed albino CF1 mouse after 0.5 to 4 hrs by subcutaneous pentylenetetrazol test; format: functional
[17] = tested on: Mus musculus; experiment: Anticonvulsant activity against ip dosed albino CF1 mouse after 1 hr by 6 Hz psychomotor seizure test; format: functional
[18] = tested on: Mus musculus; experiment: Anticonvulsant activity against ip dosed albino CF1 mouse after […] by maximal electroshock seizure test; format: functional
[19] = tested on: CAD; experiment: Inhibition of Na+ channel in mouse CAD cells assessed as frequency-dependent inactivation at 10 uM by whole cell voltage clamp technique relative to control; format: cell-based
Method in brief: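 Frequency (use)-dependent inhibition of Na+ currents in CAD cells by whole-cell voltage clamp at room temperature. Current trend and amplitude at 10 μM compared with control.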

[20] = tested on: CAD; experiment: Inhibition of Na+ channel in mouse CAD cells assessed as fast inactivation by whole cell voltage clamp technique; format: cell-based
Method in brief: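 Steady-state fast inactivation in CAD cells by whole-cell voltage clamp at room temperature. Cells held at −80 mV, given 500-ms prepulses from −120 to −10 mV in 10-mV steps, then a 20-ms step to 0 mV. Curves fitted with a single Boltzmann; V1/2 shift compared with 0.1% DMSO by ANOVA and Dunnett's test. Mean ± SEM.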

[21] = tested on: Rattus norvegicus; experiment: Anticonvulsant activity against po dosed albino Sprague-Dawley rat […] by maximal electroshock seizure test; format: functional; method in brief: as §2
[22] = tested on: Mus musculus; experiment: Anticonvulsant activity against ip dosed albino CF1 mouse after 0.25 to 0.5 hrs by maximal electroshock seizure test; format: functional
[23] = tested on: Mus musculus; experiment: Anticonvulsant activity against ip dosed albino CF1 mouse after 0.5 to 1 hr by 6 Hz psychomotor seizure test; format: functional

## Cl.NCc1ccc(-c2cccc(Cl)c2)cc1
[1]
  TD50: > 30 mg/kg
[2]
  TD50: 65 mg/kg
[3]
  TD50: > 100 mg/kg
[4]
  ED50: < 100 mg/kg
[5]
  ED50: < 100 mg/kg
[6]
  ED50: < 100 mg/kg
[7]
  ED50: > 30 mg/kg
[8]
  ED50: 65 mg/kg

## COC[C@@H](NC(C)=O)C(=O)NCc1ccccc1 [LACOSAMIDE]
[9]
  IC50: 85 µM
[10]
  TD50: > 500 mg/kg

## Cl.NCc1ccc(-c2ccc(F)cc2)cc1
[1]
  TD50: > 30 mg/kg
[3]
  TD50: > 50 mg/kg
[11]
  ED50: > 50 mg/kg
[7]
  ED50: > 30 mg/kg
[12]
  TD50: > 30 mg/kg
[13]
  ED50: 50 mg/kg
[14]
  ED50: > 30 mg/kg
[15]
  ED50: < 100 mg/kg

## COc1cccc(-c2ccc(CN)cc2)c1.Cl
[16]
  ED50: > 100 mg/kg
[1]
  TD50: > 30 mg/kg
[3]
  TD50: > 100 mg/kg
[17]
  ED50: 100 mg/kg
[7]
  ED50: > 30 mg/kg
[12]
  TD50: > 30 mg/kg
[14]
  ED50: > 30 mg/kg
[18]
  ED50: < 100 mg/kg

## NCc1ccc(OCc2cccc(F)c2)cc1
[9]
  IC50: 2.1 µM
[19]
  inhibition: Active
[20]
  inhibition: Active

## O=C1NC(=O)C(c2ccccc2)(c2ccccc2)N1 [PHENYTOIN]
[21]
  ED50: 30 mg/kg

## Cl.NCc1ccc(-c2ccccc2)cc1
[16]
  ED50: > 300 mg/kg
[1]
  TD50: > 30 mg/kg
[3]
  TD50: > 100 mg/kg
[22]
  ED50: 30 mg/kg
[7]
  ED50: > 30 mg/kg
[23]
  ED50: 100 mg/kg
[12]
  TD50: > 30 mg/kg
[14]
  ED50: > 30 mg/kg

— ChEMBL document CHEMBL2401663, “(Biphenyl-4-yl)methylammonium chlorides: potent anticonvulsants that modulate Na+ currents” (J Med Chem, 2013)
